First the molecules themselves.
B1: tRNA (parent)
chain: GUUCCGUUGGCGUAAUGGUAACGCGUCUCCCUCCUAAGGAGAAGACUGCGGGUUCGAGUCCCGUACGGAACG

Variants at the floor of the assay were thinned out.

The variants in the series derive from B1. The experiment in a line: yeast fitness relative to wild type (ratio to wild type); higher = fitter; tRNA-Arg(CCU), competitive growth, 37 C, YPD. The gist of the method:
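Genotype frequency changes were the basis for Darwinian fitness relative to wild type. The frequencies came from 100-nucleotide paired-end sequencing of gene amplicons from the start population and each end population of pooled yeast strains with tRNA-Arg(CCU) gene variants at the native locus. Competition ran in YPD at 37°C for 24 hours in six replicates, genotypes needed ≥ 100 starting reads, and estimates < 0.5 were set to 0.5.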
For GUUCCGUUAGCGUAAUGGUAACGCGUCUCACUCCUAAGAAGAAGACAGCGGGUUCGAGUCCCCUACGGAACG [G9A C30A G39A U47A G63C], the yeast fitness is ≤ 0.5.

Turning to GUUCCGUUAGCGUAAUGGUAACGCGUCUCCCUCUUAAGGAGAAGACUGCGGGUUCGAGUCGCGUACGGAACG [G9A C34U C61G], the yeast fitness came to 0.521.

GUUCCGUUAGCGUAAUGGUAACGCGUCUCCCUUCUAAGGAGAAGACUGCGGGUUCGAGUCCCGUACGGAACG [G9A C33U]: the yeast fitness was found to be 0.897.

On to GUUCCGUUAGCGUAAUGGUAACGCGUCUCCCUCCUAAGGAGAAGACUGCGGGUUGGAGUCCCGAACGGAACG [G9A C55G U64A], for which the yeast fitness is ≤ 0.5.

Consider GUUCCGUUAGCGUAAUGGUAACGCGUCUACCUCCUAAGGAGCAGACUGCGGGUUUGAGUCCCGUACGGAACG [G9A C29A A42C C55U], for which the yeast fitness was ≤ 0.5.

For GUUCCGUUAGCGUAAUGGUAACGCGUCUCCUUCCUAAGGAGAAGACUGUGGGUUCGAGUCCCGUACGGCACG [G9A C31U C49U A69C], the yeast fitness is ≤ 0.5.

As for GUUCCGUUAGCGUAAUGGUAACGCGUCUCCCUUCUAAGGAGCAGACUGCGGGUUCGAGUCCCGUACGGUACG [G9A C33U A42C A69U], the yeast fitness is ≤ 0.5.

For the variant GUUCCGUUAGCGUAAUGGUAACGCGUCUCCAUCCUAAGGAGAUGACUGCGGGUUCGAGUCACGUACGGAACG [G9A C31A A43U C61A], the yeast fitness was ≤ 0.5.

Regarding GUUCCGUUAGCGUAAUGGUAACGUGUCUCCCUCCUAAGGAGAAGACUGCGGGUUCGAGUCCCGUCCGGAACG [G9A C24U A65C], the yeast fitness is 0.536.

Consider GUUCCGUUAGCGUAAUGGUAACGCGUCUUCCUCCUAAGGAGAAGACUGCGGGUUCGAGUCCCGUACGGAACG [G9A C29U], for which the yeast fitness came out at 0.914.

For GUUCCGUUAGCGUAAUGGUAACGUGGCUCCCUCCUAAGGAGAAGACUGCGGGUUCGAGUCCCGUACGGAACG [G9A C24U U26G], the yeast fitness worked out at 0.569.

With GUUCCGUUAGCGUAAUGGUAACGCGUCUCCCUCUUAAGGAGAAGACUGCGGGUUCGAGUCCCGUACGGUACG [G9A C34U A69U], the yeast fitness was 0.549.

On to GUUCCGUUAGCGUAAUGGUAACGCGUCUCCCUCCUAAGGAGAAGACUGUGGGUUCGAGUCCCGUACGGUACG [G9A C49U A69U], for which the yeast fitness was found to be 0.785.

As for GUUCCGUUAACGUAAUGGUAGCGCGUCUCCCUCCUAAGGAGAAGACUGCGGGUUCAAGUCCCGUUCGGAACG [G9A G10A A21G G56A A65U], the yeast fitness was ≤ 0.5.

For the variant GUUCCGUUAGCGUAAUGGUAACGCGUCUCCAUCCUAAGGAGCAGACUGCGGGUUCGGGUCCCGUACGGAACG [G9A C31A A42C A57G], the yeast fitness worked out at 0.522.

With GUUCCGUUAGCGUAAUGGUAACGCGUCUCCCUCCUAAGGAGAAGACUGCGGGUUCGAGUGCCGUACGGAACG [G9A C60G], the yeast fitness was found to be 0.629.

As for GUUCCGUUAACGUAAUGGUAACGCGUCUCCGUCCUAAGGAGAAGACUGCGGAUUCGAGUCCCGUACGGAACG [G9A G10A C31G G52A], the yeast fitness is 0.531.

GUUCCGUUAGCGUAAUGGUAACGCGUCUCCAUCCUAAGGAGCAGACUGCGGGUUCGAGUCCCGUACGGAACG [G9A C31A A42C]: the yeast fitness was found to be 0.54.

With GUUCCGUUAACGUAAUGGUAACGCGUCUCCGUCCUAAGGAGAAGACUGCGGAUUCGAGUCGCGUACGGAACG [G9A G10A C31G G52A C61G], the yeast fitness was ≤ 0.5.

As to GUUCCGUUAGCGUAAUGGUAACGCGUCUCCCUCCUAAGGAGAAGAGUGCGGGUUCGAGUCCCGUACGGAACG [G9A C46G], the yeast fitness turned out to be 0.993.

Consider GUUCCGUUAGCGUAAUGGUAACGCGUCUCCCUCCUAAGGAGAAGAGUGUGGGUUCGAGUCCCGUACGGUACG [G9A C46G C49U A69U], for which the yeast fitness worked out at 1.11.

On to GUUCCGUUAGCGUAAUGGUAACGCGUCUCUCUCCUAAGGAGAAGACUGCGGGUUCGAGUCCCGUACGGAACG [G9A C30U], for which the yeast fitness came out at 0.888.

In the case of GUUCCGUUAGCGUAAUGGUAACGCGUCUCACUCCUAAGGAGAAGACUGCGGGUUCGAGUCCCGUACGGAACG [G9A C30A], the yeast fitness amounted to 0.964.

Regarding GUUCCGUUAGCGUAAUGGUAACGCGUCUCGCUCCUAAGGAGAAGACUGCGGGUUCGAGUCCCGUACGGAACG [G9A C30G], the yeast fitness was 0.707.

Regarding GUUCCGUUAGCGUAAUGGUAACGCGUCUCGCCCCUAAGGGGAAGACUGCCGGUUCGUGUCCCGUACGGAACG [G9A C30G U32C A40G G50C A57U], the yeast fitness was ≤ 0.5.

With GUUCCGUUAGCGUAAUGGUAACGCGUCUCCCUUCUUAGGAGAAGACUGCGGGUUCGAGACCCGUACGGAACG [G9A C33U A36U U59A], the yeast fitness is ≤ 0.5.

Consider GUUCCGUUAGCGUAAUGGUAACGCGUCUCCUUCCUACGGAGAAGACUGCGGGUUCGAGUCCCAUACGGAACG [G9A C31U A37C G63A], for which the yeast fitness was ≤ 0.5.

For the variant GUUCCGUUAGCGUAAUGGUAACGCGUGUCCCUCCUAGGGAGAAGACUGCGGGAUCGAGUCCCGUACGGAACG [G9A C27G A37G U53A], the yeast fitness is ≤ 0.5.

Turning to GUUCCGUUAACGUAAUGGUAACGCGUCCCCCUCCUAAGGAGAAGACUGCGGGUUCGAGUCCCGUACGGAACG [G9A G10A U28C], the yeast fitness is ≤ 0.5.

For GUUCCGUUAGCGUAAUGGUAACGCGUCUUCCUCCUAAGGAGAAGAUUGCGGGUUCGAGUCCCGUAUGGAACG [G9A C29U C46U C66U], the yeast fitness came to 0.637.

Regarding GUUCCGUUAGCGUAAUGGUAACGCGUCUCGGACCUAAGGAGAAGACUGCGGGUUCGAGUCCCGUAUGGAACG [G9A C30G C31G U32A C66U], the yeast fitness is ≤ 0.5.

GUUCCGUUAGCGUAAUGGUAACGCGUCUUCCUCCUAAGGAGAAGAUUGCGGGUUCGAGUCCCGUACCGAACG [G9A C29U C46U G67C]: the yeast fitness was found to be 0.583.

Take GUUCCGUUAGCGUAAUGGUAACGCGUCUCGCUCCUAAGGAGAAGACUGCGGGUUCGAGUCCCGUACGUAACG [G9A C30G G68U]: the yeast fitness is ≤ 0.5.

For GUUCCGUUAGCGUAAUGGUAACGCGUCUCCGUCCUAAGGAGAAGACUGCGGGUUCGAGUCCCGUCCGGAACG [G9A C31G A65C], the yeast fitness was ≤ 0.5.

As for GUUCCGUUAGCGUAAUGGUAACGCGUCUACCUCCUAAGGAGAAGACUGCAGGUUCGAGUCCCGUACGGCACG [G9A C29A G50A A69C], the yeast fitness was ≤ 0.5.

Consider GUUCCGUUAGCGUAAUGGUAACGUGUCUCCCUCCUAAGGUGAAGACUGCGGGUUCGCGUCCCGUACGGAACG [G9A C24U A40U A57C], for which the yeast fitness was ≤ 0.5.

GUUCCGUUAGCGUAAUGGUAACGCGUGUCCCUCCUAAGGAGAAGACUGCGGGUUCGAGUCCCGUACGGAACG [G9A C27G]: the yeast fitness stood at 0.757.

Values taken from the RNAGym collection of RNA variant scans (doi:10.1126/science.aae0568).
